Reference: ChEMBL document CHEMBL1154908, “Structure-activity relationships studies in a series of N,N-bis(alkanol)amine aryl esters as P-glycoprotein (Pgp) dependent multidrug resistance (MDR) inhibitors” (J Med Chem, 2010)

How the values were obtained:
[1] = target: T1, ATP-dependent translocase ABCB1 (Homo sapiens, UniProt P08183); assay: Inhibition of P-glycoprotein-mediated multidrug resistance in human doxorubicin-resistant K562 cells assessed as maximal increase in nuclear concentration of pirarubicin by spectrofluorimetry relative to sensitive K562 cells; assay type: cell-based
T1 sequence (P08183 whole entry): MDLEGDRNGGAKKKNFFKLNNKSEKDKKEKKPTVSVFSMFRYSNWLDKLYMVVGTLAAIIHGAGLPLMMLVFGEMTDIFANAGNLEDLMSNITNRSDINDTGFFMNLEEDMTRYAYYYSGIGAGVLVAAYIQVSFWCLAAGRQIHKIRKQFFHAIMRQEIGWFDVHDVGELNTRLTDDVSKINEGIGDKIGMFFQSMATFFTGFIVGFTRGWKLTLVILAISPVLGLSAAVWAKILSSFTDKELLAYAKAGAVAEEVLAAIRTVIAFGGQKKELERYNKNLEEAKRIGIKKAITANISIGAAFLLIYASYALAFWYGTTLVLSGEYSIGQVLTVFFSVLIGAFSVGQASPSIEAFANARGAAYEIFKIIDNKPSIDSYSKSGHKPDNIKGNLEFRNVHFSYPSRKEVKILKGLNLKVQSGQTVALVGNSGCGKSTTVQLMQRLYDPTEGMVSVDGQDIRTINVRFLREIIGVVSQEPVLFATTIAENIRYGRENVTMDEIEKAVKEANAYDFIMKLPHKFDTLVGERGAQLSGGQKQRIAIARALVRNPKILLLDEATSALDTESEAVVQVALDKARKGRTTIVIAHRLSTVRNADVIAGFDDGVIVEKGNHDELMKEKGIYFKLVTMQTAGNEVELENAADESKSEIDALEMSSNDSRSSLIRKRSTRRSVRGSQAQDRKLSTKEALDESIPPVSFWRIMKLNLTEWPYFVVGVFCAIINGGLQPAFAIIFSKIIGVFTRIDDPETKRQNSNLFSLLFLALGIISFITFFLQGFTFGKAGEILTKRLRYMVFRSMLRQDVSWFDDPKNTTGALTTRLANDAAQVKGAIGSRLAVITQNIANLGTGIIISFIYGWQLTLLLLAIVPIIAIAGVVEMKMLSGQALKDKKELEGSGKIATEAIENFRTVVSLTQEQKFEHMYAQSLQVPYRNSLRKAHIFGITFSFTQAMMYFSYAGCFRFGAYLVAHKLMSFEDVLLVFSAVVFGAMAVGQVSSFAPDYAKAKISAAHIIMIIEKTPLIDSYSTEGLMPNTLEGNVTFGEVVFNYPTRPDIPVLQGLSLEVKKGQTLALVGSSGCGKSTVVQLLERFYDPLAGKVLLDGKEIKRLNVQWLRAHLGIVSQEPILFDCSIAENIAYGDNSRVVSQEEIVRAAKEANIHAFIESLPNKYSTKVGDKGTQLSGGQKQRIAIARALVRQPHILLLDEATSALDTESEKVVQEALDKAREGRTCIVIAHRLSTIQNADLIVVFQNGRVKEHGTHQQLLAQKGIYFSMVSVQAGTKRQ
Procedure, shortened: (§1)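 Pirarubicin uptake was measured in doxorubicin-resistant K562/DOX cells, which overexpress only Pgp, by continuous spectrofluorometry (excitation 480 nm, emission 590 nm) after incubation. R is the fold increase in nuclear pirarubicin with inhibitor, from 0 (no inhibitor) to 1 (equal to sensitive cells). Rmax is the maximal attainable R. Reported concentrations are those giving R = 0.2 or R = 0.5.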

[2] = target: T1, ATP-dependent translocase ABCB1; assay: Inhibition of P-glycoprotein-mediated multidrug resistance in human doxorubicin-resistant K562 cells assessed as drug level causing 50% increase in nuclear concentration of pirarubicin by spectrofluorimetry; assay type: cell-based; conditions: read-out: INH; procedure, shortened: as §1
K562 [3] = assay: Growth inhibition in doxorubicin-resistant human K562 cells overexpressing Pgp at 3 uM after 72 hrs by MTT assay; assay type: functional; conditions: K562, 72 h, read-out: GI
K562 [4] = assay: Growth inhibition in human K562 cells at 1 uM after 72 hrs by MTT assay; assay type: functional; conditions: K562, 72 h, read-out: GI
K562 [5] = assay: Growth inhibition in human K562 cells at 3 uM after 72 hrs by MTT assay; assay type: functional; conditions: K562, 72 h, read-out: GI
K562 [6] = assay: Growth inhibition in doxorubicin-resistant human K562 cells overexpressing Pgp at 1 uM after 72 hrs by MTT assay; assay type: functional; conditions: K562, 72 h, read-out: GI
[7] = target: T1, ATP-dependent translocase ABCB1; assay: Inhibition of P-glycoprotein-mediated multidrug resistance in human doxorubicin-resistant K562 cells assessed as drug level causing 20% increase in nuclear concentration of pirarubicin by spectrofluorimetry; assay type: cell-based; procedure, shortened: as §1

| SMILES | fold change (FC) [1] | IC50 [2] | inhibition of growth at 3 µM (K562 [3]) | inhibition of growth at 1 µM (K562 [4]) | inhibition of growth at 3 µM (K562 [5]) | inhibition of growth at 1 µM (K562 [6]) | INH [7] |
| --- | --- | --- | --- | --- | --- | --- | --- |
| COc1ccc(/C=C/C(=O)OCCCN(C)CCCOC(=O)c2c3ccccc3cc3ccccc23)cc1OC | 0.57 | 0.19 µM | – | – | – | – | – |
| COc1cc2c(cc1OC)CN(CCC(=O)OCCCN(C)CCCOC(=O)/C=C/c1cc(OC)c(OC)c(OC)c1)CC2 | 0.63 | 3.7 µM | – | – | – | – | – |
| COc1cc(/C=C/C(=O)OCCCNCCCOC(=O)/C=C/c2c3ccccc3cc3ccccc23)cc(OC)c1OC | 0.92 | 0.8 µM | – | – | – | – | – |
| COc1cc(/C=C/C(=O)OCCCN(C)CCCOC(=O)/C=C/c2ccc(-c3ccccc3)cc2)cc(OC)c1OC | 0.85 | 0.24 µM | ≤ 10% | ≤ 10% | ≤ 10% | ≤ 10% | – |
| COc1cc(/C=C/C(=O)OCCCCCN(C)CCCCCOC(=O)/C=C/c2ccc(-c3ccccc3)cc2)cc(OC)c1OC | 0.4 | – | – | – | – | – | 0.36 µM |
| COc1ccc(/C=C/C(=O)OCCCCCN(C)CCCCCOC(=O)c2c3ccccc3cc3ccccc23)cc1OC | 1 | 0.17 µM | ≤ 10% | ≤ 10% | ≤ 10% | ≤ 10% | – |
| COc1cc(/C=C/C(=O)OCCCN(C)CCCOC(=O)c2ccc(-c3ccccc3)cc2)cc(OC)c1OC | 0.77 | 0.22 µM | – | – | – | – | – |
| COc1cc(/C=C/C(=O)OCCCCCN(C)CCCCCOC(=O)C=C(c2ccccc2)c2ccccc2)cc(OC)c1OC | 0.28 | – | – | – | – | – | 0.5 µM |
| COc1ccc(/C=C/C(=O)OCCCN(C)CCCOC(=O)c2c3ccccc3c(Cl)c3ccccc23)cc1OC | 0.98 | 0.41 µM | – | – | – | – | – |
| COc1ccc(C(C(=O)OCCCCCN(C)CCCCCOC(=O)/C=C/c2cc(OC)c(OC)c(OC)c2)c2ccc(OC)cc2)cc1 | 0.5 | 0.4 µM | – | – | – | – | – |
| COc1ccc(CCN(C)CCCC(C#N)(c2ccc(OC)c(OC)c2)C(C)C)cc1OC (centres undefined) [VERAPAMIL] | – | – | ≤ 10% | ≤ 10% | ≤ 10% | ≤ 10% | – |
| COc1cc(/C=C/C(=O)OCCCN(C)CCCOC(=O)CCN2C(=O)C3C4c5ccccc5C(c5ccccc54)C3C2=O)cc(OC)c1OC (centres undefined) | 0.63 | 0.39 µM | – | – | – | – | – |
| COc1cc(/C=C/C(=O)OCCCN(C)CCCOC(=O)C=C(c2ccccc2)c2ccccc2)cc(OC)c1OC | 0.66 | 0.16 µM | 20% | 20% | 20% | ≤ 10% | – |
| COc1cc(/C=C/C(=O)OCCCN(C)CCCOC(=O)CN2C(=O)C3C4c5ccccc5C(c5ccccc54)C3C2=O)cc(OC)c1OC (centres undefined) | 0.73 | 0.23 µM | – | – | – | – | – |
| COc1ccc(C(C(=O)OCCCN(C)CCCOC(=O)/C=C/c2cc(OC)c(OC)c(OC)c2)c2ccc(OC)cc2)cc1 | 0.79 | 0.08 µM | ≤ 10% | ≤ 10% | ≤ 10% | ≤ 10% | – |
| COc1cc(/C=C/C(=O)OCCCN(C)CCCOC(=O)/C=C/c2c3ccccc3cc3ccccc23)cc(OC)c1OC | 0.93 | 0.25 µM | – | – | – | – | – |
| COc1ccc(C(C#N)(CCCNCc2c3ccccc3cc3ccccc23)C(C)C)cc1OC (centres undefined) | 0.7 | 0.05 µM | – | – | – | – | – |
| COc1ccc(/C=C/C(=O)OCCCN(C)CCCOC(=O)c2cc(OC)c(OC)c(OC)c2)cc1OC | 0.34 | – | – | – | – | – | 0.7 µM |
| COc1ccc(/C=C/C(=O)OCCCN(C)CCCOC(=O)/C=C/c2cc(OC)c(OC)c(OC)c2)cc1OC | 0.5 | – | – | – | – | – | 1.4 µM |
| COc1cc(/C=C/C(=O)OCCCN(C)CCCOC(=O)C(c2ccccc2)c2ccccc2)cc(OC)c1OC | 0.77 | 0.26 µM | ≤ 10% | ≤ 10% | ≤ 10% | ≤ 10% | – |
| COc1ccc(/C=C/C(=O)OCCCCCN(C)CCCCCOC(=O)c2cc(OC)c(OC)c(OC)c2)cc1OC | 0.7 | 0.64 µM | – | – | – | – | – |
